Laboratory results as given in PubChem BioAssay.
Results filed as inconclusive are left out.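 Rule for the calls, unless noted: active = growth inhibition above 25% in both replicates, a cutoff set 3 SD above the mean; inconclusive = above 25% in only one replicate; inactive = the rest.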

Key:
[1] = OD615 S. cerevisiae growth inhibition, permissive medium, pilot counter-assay, permissive growth control for S. cerevisiae lifespan shortening project (AID 705); conditions: OD615, 24 h, at 10 µM, active compounds read high
In short: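 Test system: Saccharomyces cerevisiae strain carrying genetically modified DeaD replicative-lifespan system; buffer or medium: SC raffinose/galactose permissive medium; dosing: one dose 10 µM, DMSO 0.25% final; times: 24 h exposure, 30 °C; measured by: OD at 615 nm; read-out basis: growth inhibition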

[2] = Restrictive medium S. cerevisiae growth inhibition, OD615, pilot screen of yeast lifespan reduction project, restrictive growth control (AID 706;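 active = growth inhibition above a set limit, 3 SD over mean compound inhibition, in both replicates, cut at about 43% in these data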;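 note: modified DeaD lifespan yeast strain shifted to restrictive glucose medium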); conditions: OD615, 48 h, at 10 µM, active compounds read high
In short: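 material = engineered S. cerevisiae DeaD strain | buffer or medium = glucose-based CSMM-D restrictive medium | dosing = one concentration, 10 µM final, 0.25% DMSO | schedule = 4 h pre-growth plus 48 h compound exposure, 30 °C | detection = OD615 absorbance reading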

[3] = viability gain of MRP-1-high H69AR cells under doxorubicin, pilot screen, MRP-1 activator project, CellTiter-Glo, duplicate (AID 807;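 active = viability increase at or above a cutoff of the median across tested compounds plus 3 SD, cut at about 8.5% in these data, passing the limit was not always enough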;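 note: compound pretreatment 18-22 h then 72 h combined with doxorubicin; 0% = doxorubicin alone and 100% = vehicle without doxorubicin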); conditions: H69AR viability with doxorubicin, CellTiter-Glo luminescence; at 10 µM; active compounds read high
[4] = growth suppression of beta-catenin knockout HCT116, pilot screen, human colon tumor cells (AID 823;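 active = cell viability at or below a set limit in both duplicate runs, the limit being the all-compound median minus 4 SD, cut at about 23% in these data, passing the limit was not always enough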;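 note: 0% = wells killed by 20 µM Hyamine and 100% = untreated DMSO cell wells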); conditions: CellTiter-Glo, 60 h, at 10 µM, active compounds read low
[5] = growth suppression of PTEN-deleted HCT116, pilot screen, cell-based, HCT116 clonal line, CellTiter-Glo (AID 824;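 active = viability at or below 27.92% in each of two runs, the all-compound median minus 4 SD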;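 note: 0% = 20 µM Hyamine control and 100% = vehicle cell control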); conditions: 60 h, at 10 µM, active compounds read low
[6] = inhibitors of the yeast RAM network, pilot screen, dse1pr::URA3 reporter, 5-FOA selection (AID 869;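 active = inhibition over a set limit, the all-compound mean plus 3 SD, in both replicate runs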;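 note: 0% = DMSO wells with no growth and 100% = 10 µM 1-NA-PP1 with full growth; RAM network block rescues cells from 5-FOA so hits raise OD615 growth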); conditions: S. cerevisiae dse1pr::URA3 5-FOA growth, OD615, 2 d; at 10 µM; active compounds read high; strain carries analog-sensitive mutant Cbk1 kinase
[7] = RAM signaling pathway blockade in yeast – S. cerevisiae, Pdr1DBD-CYC8 efflux-inhibited sensitized strain, primary screen (AID 1298;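 active = RAM network inhibition above 8.4% in each of two replicates, 3 SD over the compound average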;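 note: 0% = DMSO untreated cells without growth and 100% = 10 µM 1-NA-PP1 full growth; higher means more yeast growth rescued from 5-FOA killing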); conditions: S. cerevisiae cbk1-as DSE1-URA3 strain, 5-FOA growth OD615, 2 d; at 50 µM; active compounds read high

CN(c1nnc(N)s1)C1CCCCC1
inactive: growth inhibition [1] 1.35% | growth inhibition [2] 14% | viability increase [3] -1.87% | viability [4] 104% | viability [5] 98.7% | inhibition [6] 2.38% | RAM network inhibition [7] 3.49%

CC(Cc1ccccc1)N/C=C1/CC(=O)NC1=O (configuration not stated)
inactive: growth inhibition [1] -8.61% | growth inhibition [2] 0.51% | viability increase [3] -1.53% | viability [4] 97% | viability [5] 97% | inhibition [6] 1.42% | RAM network inhibition [7] 2.56%

CC1Cn2c(nnc2-c2cccc(N)c2)S1 (configuration not stated)
inactive: growth inhibition [1] 1.06% | growth inhibition [2] 14.3% | viability increase [3] -1.3% | viability [4] 98.7% | viability [5] 100% | inhibition [6] 1.52% | RAM network inhibition [7] 3.44%

Cc1cc(SCC(=O)OCC(=O)N2CCN(C(=O)c3ccco3)CC2)c(C)cc1Br
inactive: growth inhibition [1] -2.27% | growth inhibition [2] 4.81% | viability increase [3] -2.19% | viability [4] 91.4% | viability [5] 98.2% | inhibition [6] 0.31% | RAM network inhibition [7] 0.4%

O=C(NCCN1C(=O)C2C3C=CC(C3)C2C1=O)Nc1ccccc1O (configuration not stated)
inactive: growth inhibition [1] -6.45% | growth inhibition [2] -1.21% | viability increase [3] -1.45% | viability [4] 106% | viability [5] 106% | inhibition [6] 1.5% | RAM network inhibition [7] 4.02%

CCOC(=O)C1CCN(S(=O)(=O)c2ccc3[nH]c(=O)oc3c2)CC1
inactive: growth inhibition [1] -10% | growth inhibition [2] -5.23% | viability increase [3] -1.5% | viability [4] 97.8% | viability [5] 91.1% | inhibition [6] 0.515% | RAM network inhibition [7] 2.82%

CN(C)CCN(Cc1ccccc1)c1ccnc(N(C)C)c1C#N
inactive: growth inhibition [1] -13.2% | growth inhibition [2] -17.6% | viability increase [3] -4.22% | viability [4] 85.2% | viability [5] 89.5% | inhibition [6] 1.11% | RAM network inhibition [7] 2.08%

CC(=O)N1CCC(C(=O)Nc2ccccc2)(N(Cc2ccccc2)C(=O)c2cccnc2)CC1
inactive: growth inhibition [1] -2.38% | growth inhibition [2] 4.33% | viability increase [3] -0.15% | viability [4] 95.7% | viability [5] 86.7% | inhibition [6] 1.47% | RAM network inhibition [7] -1.39%

CC1=CS/C(=C(/C#N)C(=O)N2CCCCC2)N1c1ccccc1
inactive: growth inhibition [1] -0.66% | growth inhibition [2] -8.34% | viability increase [3] -1.48% | viability [4] 97.3% | viability [5] 95.8% | inhibition [6] 0.425% | RAM network inhibition [7] 2.37%

COCCNC(=O)CS(=O)Cc1nc(-c2ccc(OC)cc2)oc1C (configuration not stated)
inactive: growth inhibition [1] -9.42% | growth inhibition [2] -4.61% | viability increase [3] 0.42% | viability [4] 103% | viability [5] 95.2% | inhibition [6] 1.11% | RAM network inhibition [7] 0.85%

Fc1ccc(C2CC(c3ccccc3)Nc3ncnn32)cc1 (configuration not stated)
inactive: growth inhibition [1] -10.3% | growth inhibition [2] -3.12% | viability increase [3] -0.63% | viability [4] 93.5% | viability [5] 98.1% | inhibition [6] 1.04% | RAM network inhibition [7] 1.19%

CC(CCc1ccccc1)NC(=O)CSc1nnnn1C (configuration not stated)
inactive: growth inhibition [1] -6.04% | growth inhibition [2] -18.6% | viability increase [3] -1.52% | viability [4] 101% | viability [5] 101% | inhibition [6] 1.61% | RAM network inhibition [7] 4.5%

Cc1nnc(NC(=O)CCCCCN2C(=O)C3C4C=CC(C4)C3C2=O)s1 (configuration not stated)
inactive: growth inhibition [1] -10.6% | growth inhibition [2] -1.29% | viability increase [3] 1.66% | viability [4] 96.7% | viability [5] 102% | inhibition [6] -0.595% | RAM network inhibition [7] 3.05%

CC(C)n1c(SCCCc2ccccc2)nc2c1c(=O)[nH]c(=O)n2C
inactive: growth inhibition [1] -6.04% | growth inhibition [2] 4.52% | viability increase [3] -0.9% | viability [4] 92.2% | viability [5] 87.5% | inhibition [6] 1.95% | RAM network inhibition [7] 8.85%

CC(=O)CCS(=O)(=O)c1ccc(C)c(C)c1
inactive: growth inhibition [1] -1.55% | growth inhibition [2] -7.75% | viability increase [3] -6.33% | viability [4] 71.6% | viability [5] 90.2% | inhibition [6] 0.885% | RAM network inhibition [7] 1.15%

CCN1CCN(C(=O)c2cc3c(=O)oc4ccc(C)cc4c3s2)CC1
inactive: growth inhibition [1] -12.6% | growth inhibition [2] -16.2% | viability increase [3] -2.18% | viability [4] 102% | viability [5] 93.7% | inhibition [6] 0.905% | RAM network inhibition [7] 1.3%

CCOc1nonc1C(=N)/C(C(C)=O)=C(\C)O
inactive: growth inhibition [1] -12.6% | growth inhibition [2] -12.1% | viability increase [3] -1.06% | viability [4] 104% | viability [5] 98% | inhibition [6] 1.42% | RAM network inhibition [7] -0.48%

O=C(Cn1ncc2c(=O)oc3ccccc3c21)N1CCC(N2CCCCC2)CC1
inactive: growth inhibition [1] 9.66% | growth inhibition [2] 1.36% | viability increase [3] -1.31% | viability [4] 99.5% | viability [5] 99.8% | inhibition [6] 1.65% | RAM network inhibition [7] 4.58%

O=C(Nc1c(C(=O)N2CCCCC2)cnn1-c1ccccc1)c1ccccc1
inactive: growth inhibition [1] -13.8% | growth inhibition [2] -4.25% | viability increase [3] -1.28% | viability [4] 105% | viability [5] 92% | inhibition [6] 1.99% | RAM network inhibition [7] 2.44%

Cc1ccc(C2CC(c3ccco3)n3nc(N)nc3N2)cc1 (configuration not stated)
inactive: growth inhibition [1] 4.36% | growth inhibition [2] 11.9% | viability increase [3] -1.44% | viability [4] 96.5% | viability [5] 99.8% | inhibition [6] -1.15% | RAM network inhibition [7] 3.41%

CCn1c(C2CC(=O)N(c3ccc(C)c(C)c3)C2)nc2ccccc21 (configuration not stated)
inactive: growth inhibition [1] -6.54% | growth inhibition [2] 1.06% | viability increase [3] -3.09% | viability [4] 86.7% | viability [5] 89.9% | inhibition [6] -0.35% | RAM network inhibition [7] 0.57%

O=C(CSCC(=O)NC1CC1)Nc1ccccc1
inactive: growth inhibition [1] -0.675% | growth inhibition [2] -11.9% | viability increase [3] -1.13% | viability [4] 98.2% | viability [5] 98.7% | inhibition [6] 0.03% | RAM network inhibition [7] -0.72%

CCOC(=O)N1CCC(NC(=O)c2ccc3snnc3c2)CC1
inactive: growth inhibition [1] -6.44% | growth inhibition [2] -4.42% | viability increase [3] -3.44% | viability [4] 98.5% | viability [5] 89.7% | inhibition [6] 0.55% | RAM network inhibition [7] 4.29%

Cc1nc2sc(C(c3ccco3)N3CCC(Cc4ccccc4)CC3)c(O)n2n1 (configuration not stated)
inactive: growth inhibition [1] 0.165% | growth inhibition [2] 4.34% | viability increase [3] 0.64% | viability [4] 95.2% | viability [5] 91.4% | inhibition [6] 1.14% | RAM network inhibition [7] 9.02%

OC1CC(c2ccco2)NC2(CCCCC2)C1 (configuration not stated)
inactive: growth inhibition [1] -4.09% | growth inhibition [2] 1.06% | viability increase [3] -1.66% | viability [4] 97.2% | viability [5] 94.6% | inhibition [6] 0.39% | RAM network inhibition [7] 2.73%

O=C1Nc2ccccc2C(O)(C(=O)N2CCCCC2)N1c1ccccc1 (configuration not stated)
inactive: growth inhibition [1] -10.5% | growth inhibition [2] -20.2% | viability increase [3] -1.87% | viability [4] 98.9% | viability [5] 92.2% | inhibition [6] 2.2% | RAM network inhibition [7] 7.2%

COc1ccc(C2C(C(=O)NCC3CCCO3)c3cc(OC)c(OC)cc3C(=O)N2C)cc1OC (configuration not stated)
inactive: growth inhibition [1] -13.5% | growth inhibition [2] -13.4% | viability increase [3] -1.75% | viability [4] 92.4% | viability [5] 99.7% | inhibition [6] 1.46% | RAM network inhibition [7] 0.94%

CCn1c(COc2cccc3cccnc23)nnc1SCC(=O)O
inactive: growth inhibition [1] -4.3% | growth inhibition [2] 8.66% | viability increase [3] -0.53% | viability [4] 95.5% | viability [5] 91.5% | inhibition [6] 2.12% | RAM network inhibition [7] 0.05%

CC1(C)CCCC2=C1CC1C(=O)N(Cc3cccnc3)C(=O)C1C2 (configuration not stated)
inactive: growth inhibition [1] -6.32% | growth inhibition [2] -10.3% | viability increase [3] -0.2% | viability [4] 82.2% | viability [5] 86.7% | inhibition [6] 1.11% | RAM network inhibition [7] 4.53%

Cc1nn(C)c(C)c1N=Cc1c(O)ccc2ccccc12
inactive: growth inhibition [1] -25.2% | growth inhibition [2] -28.4% | viability increase [3] -1.72% | viability [4] 105% | viability [5] 92.1% | inhibition [6] -0.015% | RAM network inhibition [7] -0.32%

O=C(CN1C(=O)C2C3C=CC(C3)C2C1=O)Nc1ccc2nccnc2c1 (configuration not stated)
inactive: growth inhibition [1] 7.15% | growth inhibition [2] -1.04% | viability increase [3] -1.76% | viability [4] 105% | viability [5] 95.2% | inhibition [6] 2.29% | RAM network inhibition [7] 0.31%

N#Cc1cccc(NC(=O)NCCc2c[nH]c3ccccc23)c1
inactive: growth inhibition [1] -17.4% | growth inhibition [2] 1.5% | viability increase [3] -4.55% | viability [4] 93.1% | viability [5] 90.2% | inhibition [6] -0.125% | RAM network inhibition [7] 4.4%

COc1ccc(OCCSc2ncnc3nc[nH]c23)cc1
inactive: growth inhibition [1] 2.66% | growth inhibition [2] 22.4% | viability increase [3] -3.5% | viability [4] 86.6% | viability [5] 81.3% | inhibition [6] 3.27% | RAM network inhibition [7] 4.46%

CCCSC1=C(C#N)C(c2ccc(Cl)cc2Cl)CC(=O)N1 (configuration not stated)
inactive: growth inhibition [1] 3.83% | growth inhibition [2] 24% | viability increase [3] -1.42% | viability [4] 83.5% | viability [5] 79.4% | inhibition [6] 1.54% | RAM network inhibition [7] 3.58%

Cc1csc(NC(=O)CSc2nnc(Cn3c(=O)sc4ccccc43)n2-c2ccccc2)n1
inactive: growth inhibition [1] 0.38% | growth inhibition [2] 15.3% | viability increase [3] -1.37% | viability [4] 96% | viability [5] 96.8% | inhibition [6] 2.42% | RAM network inhibition [7] 6.99%

Cn1c(CSc2nc3ccc(Br)cc3[nH]2)nc2ccccc21
inactive: growth inhibition [1] -3.63% | growth inhibition [2] 12.1% | viability increase [3] 1.66% | viability [4] 90.8% | viability [5] 85.2% | inhibition [6] 1.4% | RAM network inhibition [7] 9.55%
